# GASC1 inh: blocks human GASC-1 (KDM4C) demethylase activity. Q9H3R0. 0.15% of 96,000 active. AID 720574. inhibition, % at 12.5 µM. GST-KDM4C 2-372, H3K9me3 peptide, LANCE TR-FRET;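 active = mean replicate inhibition above about 25%, with at least 55% of replicates also reaching it, limit read from the data, passing the limit was not always enough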
#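 Material: GST-tagged GASC-1 (JMJD2C) catalytic fragment, aa 2-372. Input: enzyme final amount 10 nM. Medium: HEPES buffer, pH 7.5, plus ascorbate. Reagent: H3K9me3 peptide substrate, Fe(II), 2-oxoglutarate. Doses: single dose. Times: reaction 30 min RT, detection step 1 h RT. Measured by: LANCE TR-FRET. Evaluation: Fall in 671/618 emission ratio as inhibition.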
# IDH1 R132H inh: IDH1 R132H (human) inhibition | O75874 | IDH1 R132H reductase, diaphorase/resazurin fluorescence, 60 min | inhibition, % at 10 µM | 0.18% of 70,000 active; in the data active = inhibition above about 34%;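 note: 0% = DMSO and 100% = no enzyme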
# Target sequence (O75874 whole entry R132H): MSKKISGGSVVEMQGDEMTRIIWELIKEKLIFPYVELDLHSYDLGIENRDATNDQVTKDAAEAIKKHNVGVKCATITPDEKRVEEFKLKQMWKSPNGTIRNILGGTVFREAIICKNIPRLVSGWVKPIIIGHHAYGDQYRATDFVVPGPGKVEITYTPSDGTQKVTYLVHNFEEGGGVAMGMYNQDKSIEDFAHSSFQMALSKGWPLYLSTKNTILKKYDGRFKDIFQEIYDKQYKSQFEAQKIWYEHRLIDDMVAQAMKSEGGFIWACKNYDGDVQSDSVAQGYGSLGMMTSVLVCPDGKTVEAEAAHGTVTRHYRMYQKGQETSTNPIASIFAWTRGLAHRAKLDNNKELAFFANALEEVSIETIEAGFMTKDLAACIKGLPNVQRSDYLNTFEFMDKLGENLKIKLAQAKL
# * = called active by the depositor; x = no result shown; ! = repeats disagree. Rows were chosen to be rich in hits. Some 0.19% of all compounds tested hit in one or more screens of this group.
SMILES,GASC1 inh,IDH1 R132H inh
CO[C@@H]1CN(C)C(=O)c2ccc(NS(=O)(=O)c3ccc(Cl)cc3)cc2OC[C@H](C)NC[C@H]1C,-1,0
CN(C)c1ccc2c(c1)[C@@H]1C[C@H](CC(=O)N3CCc4ccccc4C3)O[C@H](CO)[C@@H]1O2,24,-3
CC(C)c1ccc(NC(=O)CN(C)S(=O)(=O)c2ccc(F)cc2)cc1,x,0
CN(C)c1ccc2c(c1)[C@H]1C[C@H](CC(=O)N3CCCCC3)O[C@H](CO)[C@H]1O2,31*,x
C[C@H]1CN([C@@H](C)CO)C(=O)c2cc(C#Cc3ccncc3)cnc2O[C@@H]1CN(C)Cc1ccncc1,1,37*
COc1ccc(C#Cc2ccc3c(c2)[C@@H]2[C@@H](CCN2S(=O)(=O)c2ccccc2F)[C@@H](CO)N3C)cc1,48*,x
N#Cc1cccc(-c2ccc(C3[C@@H]4CN(C(=O)c5ccncc5)C[C@H]3N4)cc2)c1 (some centres undefined),0,x
COc1ccccc1NC(=O)c1ccc(CSc2nc3ccccc3o2)cc1,x,0
CCCC#Cc1ccc2c(c1)O[C@H](CN(C)Cc1cncnc1)[C@@H](C)CN([C@@H](C)CO)S2(=O)=O,39*,24
CCCC#Cc1ccc2c(c1)O[C@@H](CN(C)C)[C@@H](C)CN([C@H](C)CO)S2(=O)=O,53*,59*
Cc1ccc(C)c(NC(=O)CN(c2ccc(C)c(Cl)c2)S(C)(=O)=O)c1,x,0
Cc1c(NC(=O)CN(c2ccc3c(c2)OCCO3)S(C)(=O)=O)c(=O)n(-c2ccccc2)n1C,x,0
COCCNC(=O)C[C@H]1C[C@@H]2c3cc(N(C)C)ccc3O[C@@H]2[C@@H](CO)O1,46*,-13
S=C(NCC1CCCO1)Nc1cccc(Cn2cc(Cl)cn2)c1 (centres undefined),x,0
CSc1nc2n(n1)C(=O)CC(C)(C)N2,x,1
COc1ccccc1C(=O)Nc1ccc2c(c1)OC[C@H](C)NC[C@@H](C)[C@H](OC)CN(C)C2=O,-1,0
CO[C@H]1CN(C)C(=O)c2ccc(NS(=O)(=O)c3ccc(Cl)cc3)cc2OC[C@@H](C)NC[C@H]1C,80*,93*
C[C@@H]1CN([C@@H](C)CO)S(=O)(=O)c2ccc(C#CC3CCCCC3)cc2O[C@H]1CN(C)C(=O)Cc1ccncc1,0,66*
COc1ccccc1-c1ccc2c(c1)O[C@@H](CN(C)C(=O)c1ccncc1)[C@@H](C)CN([C@H](C)CO)S2(=O)=O,0,-4
O=C(CSc1nnc(-c2ccncc2)n1-c1ccccc1)Nc1ccc(Br)cc1C(F)(F)F,x,0
COc1ccc(C2CC(=O)Oc3cc(O)cc(O)c32)cc1 (centres undefined),x,0
Cc1ccc(-c2ccc3c(c2)O[C@H](CN(C)Cc2ccncc2)[C@H](C)CN([C@H](C)CO)S3(=O)=O)cc1,x,52*
O=C(CN1CCOCC1)NCC[C@H]1CC[C@H](NC(=O)c2ccc3c(c2)OCO3)[C@H](CO)O1,50*,61*
Cc1cc(C)n2nc(SCC(=O)Nc3cccc([N+](=O)[O-])c3)nc2n1,x,0
CN(C)C(=O)C[C@H]1C[C@@H]2c3cc(NC(=O)C4CCC4)ccc3O[C@@H]2[C@@H](CO)O1,3,2
SMILES,GASC1 inh,IDH1 R132H inh
CS(=O)(=O)N(CC(=O)Nc1cc(Cl)ccc1Oc1ccccc1)c1ccccc1Br,x,0
CCCC#Cc1ccc2c(c1)O[C@H](CN(C)C)[C@@H](C)CN([C@@H](C)CO)S2(=O)=O,0,-1
COc1ccccc1-c1ccc2c(c1)O[C@@H](CN(C)C(=O)c1ccncc1)[C@H](C)CN([C@@H](C)CO)S2(=O)=O,32*,36*
Cc1cc(C)c(OCC(=O)Nc2ncc(I)cc2C)c(Cl)c1,x,0
CN(C)c1ccc2c(c1)[C@@H]1C[C@@H](CC(=O)N3CCc4ccccc4C3)O[C@@H](CO)[C@@H]1O2,10,-1
C[C@H](CO)N1C[C@H](C)[C@@H](CN(C)C(=O)c2cccnc2)Oc2cc(C#CC3CC3)ccc2S1(=O)=O,16,42*
COc1ccccc1NC(=O)CSc1nc2ccccc2c(=O)n1-c1ccc(C)cc1,x,1
O=C(Nc1ccc(Cl)cc1)N[C@H]1CC[C@H](CCNC(=O)c2ccccc2F)O[C@H]1CO,40*,43*
COc1c(O)ccc2c1C(=O)c1c(O)cc(C)cc1C2[C@@H]1O[C@H](CO)[C@@H](O)[C@H](O)[C@H]1O (some centres undefined),x,-1
COc1ccc(NC(=O)CNC(=O)c2ccccc2C)cc1,x,0
CN(C)C(=O)C[C@@H]1C[C@@H]2c3cc(NC(=O)Nc4ccccc4)ccc3O[C@@H]2[C@@H](CO)O1,32*,73*
Cc1ccc(S(=O)(=O)N2[C@@H]3CNC[C@H]2C3c2ccc(-c3cccc(C#N)c3)cc2)cc1 (some centres undefined),2,x
COc1cc(Cl)c(C)cc1NC(=O)C1CCC(=O)N1S(=O)(=O)c1ccc(C)cc1 (centres undefined),x,0
CCCNC(=O)C[C@@H]1C[C@H]2c3cc(NC(=O)CN(C)C)ccc3O[C@H]2[C@H](CO)O1,40*,45*
C/C=C/c1ccc2c(c1)O[C@H](CN(C)CCC)[C@H](C)CN([C@H](C)CO)S2(=O)=O,43*,84*
C[C@H](CO)N1C[C@H](C)[C@H](CN(C)C(=O)C2CCCCC2)Oc2cc(-c3cncnc3)ccc2S1(=O)=O,0,x
COc1cccc(NC(=O)N[C@@H]2C=C[C@H](CC(=O)N3CCCCC3)O[C@@H]2CO)c1,1,x
Cn1nnnc1SCC(=O)Nc1cccc(Cl)c1Cl,x,-1
O=C(O)C[C@@H]1C[C@@H]2c3cc(NC(=O)CC4CC4)ccc3O[C@@H]2[C@@H](CO)O1,38*,60*
C[C@@H]1CCCCO[C@@H](CN(C)C(=O)CCC(F)(F)F)[C@@H](C)CN([C@H](C)CO)C(=O)c2cc(NS(=O)(=O)c3ccccc3)ccc2O1,-3,-2
COc1cc(Cc2nccc3cc(OC)c(OC)cc23)c(NC(=O)c2cc(F)c(F)cc2Cl)cc1OC,x,0
C[C@H](CO)N1C[C@H](C)[C@H](CN(C)Cc2ccccn2)Oc2ncc(C#CC3(O)CCCC3)cc2C1=O,-1,-2
O=C(COc1ccc(Br)cc1)Nc1cccc(NC(=O)c2ccc(Cl)cc2Cl)c1,x,0
CCc1cccc(-n2c(-c3ccco3)nc3c(cnn3-c3ccccc3Cl)c2=O)c1,x,46*
C[C@@H]1CN([C@@H](C)CO)S(=O)(=O)c2ccc(C#CC3CC3)cc2O[C@H]1CN(C)Cc1cccnc1,0,x
SMILES,GASC1 inh,IDH1 R132H inh
COc1ccc(-n2nnnc2SCC(=O)Nc2cc(C)c(Cl)cc2OC)cc1,x,0
O=C(CCSc1nc2ccccc2o1)Nc1ccc(F)cc1,x,0
COc1cc(NC(=O)Cn2cnc3c2c(=O)n(C)c(=O)n3C)cc(OC)c1OC,x,3
CCCC#Cc1ccc2c(c1)O[C@@H](CN(C)Cc1cncnc1)[C@@H](C)CN([C@H](C)CO)S2(=O)=O,18,1
C[C@@H]1CCCCO[C@H](CN(C)C(=O)CCC(F)(F)F)[C@H](C)CN([C@@H](C)CO)C(=O)c2cc(NS(=O)(=O)c3ccccc3)ccc2O1,-2,91*
COC(=O)C[C@@H]1C[C@@H]2c3cc(N(C)C)ccc3O[C@@H]2[C@H](CO)O1,x,-3
CN(C)c1ccc2c(c1)[C@H]1C[C@H](CC(=O)NCC3CC3)O[C@@H](CO)[C@H]1O2,19,-3
